We go through 9 molecules from ChEMBL document CHEMBL1146549, “Five new cassane diterpenes from Myrospermum frutescens with activity against Trypanosoma cruzi” (J Nat Prod, 2003).

In assay [1] the test system is Trypanosoma cruzi. Description: Antitrypanosomal activity against Trypanosoma cruzi epimastigotes after 3 days. In kind it is functional, organism-based. The note with it: 72 h. In outline:
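Recombinant epimastigotes grown in LIT medium with 10% calf serum at 28 °C, seeded at 1 × 10^5/mL with test compounds. After 3 days, CPRG and Nonidet P-40 added as in the intracellular assay, OD 570 nm. Amphotericin B as positive control. IC50 derived as in the intracellular assay.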

Assay [2] has as its system Trypanosoma cruzi. Kind of assay: Antitrypanosomal activity against Trypanosoma cruzi Tulahuen clone C4 trypomastigotes in HFF after 7 days by beta-galactosidase reporter gene assay. To be noted: 168 h. It counts as functional, organism-based. In outline:
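HFF seeded at 1 × 10^3/well in RPMI-1640 without phenol red plus 10% fetal calf serum, overnight. βGal-expressing trypomastigotes added at 1 × 10^3/well, overnight, then serial dilutions (final 50, 10, 2 µg/mL). DMSO ≤0.1% final; vehicle control. Read at 7 days post-infection: CPRG 100 µM, Nonidet P-40 0.1% final, 4-6 h at 37 °C, OD 570 nm. Duplicates, ≥3 experiments, SD.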

For assay [3], the system named is HFF. Kind of assay: Cytotoxicity against HFF after 3 days by MTT assay. It counts as cell-based. To be noted: Homo sapiens, 72 h. In outline: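 Primary human foreskin fibroblasts adhered to 96-well plates, exposed to compounds, and viability assessed by MTT reduction after 3 days at 37 °C in CO2. IC50 derived as in the intracellular assay.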
(Tetrazolium assays rely on reduction of a dye to a coloured formazan, in cell work by metabolically active cells.)

The nature of assay [4]: Ratio of IC50 for HFF to IC50 for Trypanosoma cruzi Tulahuen clone C4 trypomastigotes.
A short description of assay [5]: Ratio of IC50 for HFF to IC50 for Trypanosoma cruzi epimastigotes.

Consider `C=CC1=C(C)[C@@H]2CC(=O)[C@H]3[C@](C)(CO)CCC[C@]3(C)[C@H]2CC1`, for which the IC50 in assay [1] was determined as 36 µM.
`C=CC1=C(C)[C@@H]2CC[C@H]3[C@](C)(CO)CCC[C@]3(C)[C@H]2CC1`: the IC50 in assay [2] turned out to be 17.4 µM; in assay [3], 149 µM; in assay [1], 48.6 µM. The Ratio IC50 in assay [4] stood at 9.
On to `CC1CS(=O)(=O)CCN1/N=C/c1ccc([N+](=O)[O-])o1` (stereo not given) [NIFURTIMOX], for which the midpoint of inhibition in assay [2], the IC50, lay at 11 µM. This lies in the double-digit micromolar range.
As to `C=CC1=C(C)[C@@H]2C[C@@H](OC(C)=O)[C@H]3[C@](C)(COC(C)=O)CCC[C@]3(C)[C@H]2CC1`, in assay [1], the IC50 was 59 µM. This lies in the double-digit micromolar range.
On the same count and under the same terms, then `C[C@@H]1[C@H](O)[C@@H](C)/C=C/C=C/C=C/C=C/C=C/C=C/C=C/[C@H](O[C@@H]2O[C@H](C)[C@@H](O)[C@H](N)[C@@H]2O)C[C@@H]2O[C@](O)(C[C@@H](O)C[C@@H](O)[C@H](O)CC[C@@H](O)C[C@@H](O)CC(=O)O[C@H]1C)C[C@H](O)[C@H]2C(=O)O` [AMPHOTERICIN B], with 1 µM.
On to `C=CC1=C(C)[C@@H]2C[C@@H](O)[C@H]3[C@](C)(COC(C)=O)CCC[C@]3(C)[C@H]2CC1`, for which the figures for the IC50 in assay [2], in assay [3] and in assay [1] were 25.9 µM, 118 µM and 11.5 µM, respectively. Besides, the Ratio IC50 in assay [5] is 10.
In assay [1], `C=CC1=C(C)[C@@H]2CC[C@H]3[C@@](COC(C)=O)(C(=O)O)CCC[C@]3(C)[C@H]2CC1` displayed an IC50 of 104 µM.
Turning to `C=CC1=C(C)[C@@H]2C[C@@H](O)[C@H]3[C@](C)(CO)CCC[C@]3(C)[C@H]2CC1`, the IC50 turned out to be 16.6 µM in assay [2], 148 µM in assay [3] and 56 µM in assay [1]. Moreover, the Ratio IC50 in assay [4] was 9.
For `C=C[C@@]1(O)CC[C@H]2[C@@H](C[C@@H](O)[C@H]3[C@](C)(COC(C)=O)CCC[C@]23C)C1=C`, the IC50 in assay [2] worked out at 35.8 µM; in assay [3] it was 124 µM; in assay [1], 16.5 µM.

Usually IC50 stands for the concentration at which inhibition is half-maximal. A higher IC50 goes with lower potency.
